NO production (% of LPS), viability and inhibition data for 19 molecules are collected here from ChEMBL document CHEMBL4819082, “Ximaoglaucumins A - F, new cembranoids with anti-inflammatory activities from the South China Sea soft coral Sarcophyton glaucum” (Bioorg Med Chem, 2021).

Data set [1] relates to BV-2. Briefly: Antiinflammatory activity against mouse BV2 cells assessed as reduction in LPS-induced NO production at 10 uM incubated for 2 hrs followed by LPS stimulation and measured after 24 hrs by Griess reagent based assay relative to control. Format: functional. The settings on record: BV-2, 26 h. The method in brief: (§1)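 BV-2 cells were seeded at 2.0×10^5 cells/mL in DMEM high-glucose with 10% FBS and grown 24 h at 37 °C, 5% CO₂. They were pretreated with compound for 2 h, then exposed to LPS at 100 ng/mL for 24 h. Medium was mixed 1:1 with Griess buffer for 15 min at room temperature and read at 540 nm. Nitrite came from a sodium nitrite standard curve and was normalized to the LPS-group mean (100%).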
A general note: The Griess reaction detects nitrite, a stable product of nitric oxide.

Data set [2] in a line: Cytotoxicity against mouse BV2 cells assessed as cell viability at 10 uM measured after 24 hrs by MTT assay. Format: cell-based, BV-2. The settings on record: read-out: Activity. An outline of the steps: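 BV-2 cells were seeded at 1.25×10^4 cells/mL and grown 24 h at 37 °C, 5% CO₂. They were then exposed to compound for 24 h, with 0.5 mg/mL MTT added for the final 3 h. Absorbance was read at 490 nm, and viability was normalized to the untreated control mean (100%).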
(In general: Tetrazolium dyes change colour on reduction, which living cells bring about.)

For data set [3], the system named is BV-2. In words: Antiinflammatory activity against mouse BV2 cells assessed as reduction in LPS-induced IL-6 mRNA expression incubated for 2 hrs followed by LPS stimulation and measured after 6 hrs by qRT-PCR analysis. The settings on record: time 8.0 hrs. The format is functional, cell-based. An outline of the steps:
(§2)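 BV-2 microglia were seeded at 1 × 10⁵ cells/mL, pretreated with compound for 2 h, then given LPS at 100 ng/mL for 6 h. Total RNA was extracted with Trizol and reverse-transcribed to cDNA, and IL-1β or IL-6 transcripts were quantified.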
For orientation: Real-time PCR tracks product formation cycle by cycle.

The test system of data set [4] is BV-2. Briefly: Antiinflammatory activity against mouse BV2 cells assessed as reduction in LPS-induced IL-1beta mRNA expression incubated for 2 hrs followed by LPS stimulation and measured after 6 hrs by qRT-PCR analysis. Format: functional, cell-based. The settings on record: time 8.0 hrs. The method in brief:
as §2

The test system of data set [5] is BV-2. Briefly: Antiinflammatory activity against mouse BV2 cells assessed as reduction in LPS-induced NO production at 20 uM incubated for 2 hrs followed by LPS stimulation and measured after 24 hrs by Griess reagent based assay relative to control. Format: functional. The settings on record: BV-2, 26 h. An outline of the steps: as §1

Turning to `CC(=O)OC/C1=C\CC/C(C)=C/CC[C@](C)(O)[C@H]2C=C(C(C)C)[C@H](C1)O2`, the NO production (% of LPS) at 10 µM in the data set on BV-2 [1] is 92.7%. Also, the viability at 24 h, 10 µM in data set [2] was 102%.

For `C=C1C[C@H](O)/C(C(C)C)=C\C=C(/C)CC/C=C(\C)CC[C@H]1O`, the NO production (% of LPS) at 10 µM with BV-2 [1] was 75.9%. Also, the viability at 24 h, 10 µM in data set [2] is 96%.

`C/C1=C\CC[C@](C)(O)[C@H]2C=C(C(C)C)[C@H](C/C(C)=C/CC1)O2`: in the data set on BV-2 [1], the NO production (% of LPS) at 10 µM came to 82%. In addition, the viability at 24 h, 10 µM in data set [2] came to 99.2%.

As for `C=C1CC/C=C(\C)C[C@H](O)/C(C(C)C)=C\C=C(/C)CC[C@H]1O`, the NO production (% of LPS) at 10 µM with BV-2 [1] was 84.6%. Further, in data set [2], the viability at 24 h, 10 µM was 102%.

Regarding `C/C1=C/C=C(/C(C)C)[C@@H](O)C/C(C)=C/CC/C(C)=C/CC1`, in the data set with BV-2 [1], the NO production (% of LPS) at 10 µM is 88.8%. Besides, in data set [2], the viability at 24 h, 10 µM is 103%.

Regarding `C/C1=C\C=C(\C(C)C)[C@@H](O)C[C@]2(C)O[C@H]2CC/C(C)=C/CC1`, the NO production (% of LPS) at 10 µM in the data set with BV-2 [1] is 77.9%. Moreover, in data set [2], the viability at 24 h, 10 µM is 101%.

In the case of `C/C1=C\C=C(\C(C)C)CC/C(C)=C/CCC(C)(O)/C=C/C1` (stereo unspecified), in the data set with BV-2 [1], the NO production (% of LPS) at 10 µM was 80.2%. For the same molecule, the viability at 24 h, 10 µM in data set [2] was 101%.

For `C/C1=C\CC[C@](C)(O)/C=C/[C@H](C(C)C)CC/C(C)=C/CC1`, the NO production (% of LPS) at 10 µM in the data set with BV-2 [1] is 76.5%. In addition, the viability at 24 h, 10 µM in data set [2] was determined as 106%.

As to `C/C1=C\C=C(\C(C)C)[C@@H](O)C/C(C)=C/CC/C(C)=C/CC1`, the inhibition result in the data set with BV-2 [3] and in the data set on BV-2 [4] was “Dose-Dependent Effect” throughout. Further, in the data set with BV-2 [1], the NO production (% of LPS) at 10 µM amounted to 67.8%. In data set [2], the viability at 24 h, 10 µM amounted to 106%.

As for `Oc1ccc(/C=C/c2cc(O)cc(O)c2)cc1` [RESVERATROL], the NO production (% of LPS) at 20 µM in the data set on BV-2 [5] was determined as 74.3%.

Turning to `C=C1CC/C=C(\C)C[C@H](OC(C)=O)/C(C(C)C)=C\C=C(/C)CC[C@H]1O`, the NO production (% of LPS) at 10 µM in the data set with BV-2 [1] worked out at 74.5%. Moreover, the viability at 24 h, 10 µM in data set [2] worked out at 108%.

Turning to `C/C1=C\CC/C(C)=C/C=C(/C(C)C)[C@@H](O)C[C@](C)(O)/C=C/C1`, the NO production (% of LPS) at 10 µM in the data set with BV-2 [1] is 79.5%. The viability at 24 h, 10 µM in data set [2] was determined as 95.2%.

As to `C=C1C[C@H](O)/C(C(C)C)=C\C=C(/C)CC/C=C(\C)CC[C@@H]1OO`, the NO production (% of LPS) at 10 µM in the data set with BV-2 [1] came out at 74.2%. Moreover, the viability at 24 h, 10 µM in data set [2] stood at 103%.

Regarding `CC(=O)OC/C1=C\CC/C(C)=C/CC/C(C)=C/C=C(/C(C)C)[C@@H](O)C1`, the NO production (% of LPS) at 10 µM in the data set on BV-2 [1] turned out to be 71.3%. Moreover, the viability at 24 h, 10 µM in data set [2] is 111%.

Take `C/C1=C\C=C(\C(C)C)CC/C(C)=C/CC/C(C)=C/CC1`: the NO production (% of LPS) at 10 µM with BV-2 [1] turned out to be 85.5%. The viability at 24 h, 10 µM in data set [2] worked out at 100%.

Take `C/C1=C\CC/C(C)=C/C=C(/C(C)C)[C@@H](O)C[C@@](C)(OO)/C=C/C1`: the NO production (% of LPS) at 10 µM in the data set on BV-2 [1] stood at 85.3%. Besides, the viability at 24 h, 10 µM in data set [2] amounted to 104%.

Regarding `C/C1=C\C=C(\C(C)C)[C@@H](O)[C@H](O)/C(C)=C/CC/C(C)=C/CC1`, the inhibition entry with BV-2 [3] and in the data set on BV-2 [4] was “Dose-Dependent Effect” throughout. Also, the NO production (% of LPS) at 10 µM with BV-2 [1] came out at 68.7%. Further, the viability at 24 h, 10 µM in data set [2] amounted to 101%.

On to `CC(=O)O[C@H]1C/C(C)=C/CCC(C)(O)/C=C/C/C(C)=C/C=C\1C(C)C` (stereo partly specified), for which the NO production (% of LPS) at 10 µM in the data set with BV-2 [1] came out at 74.4%. Moreover, the viability at 24 h, 10 µM in data set [2] was determined as 97.2%.

For the molecule `C/C1=C\[C@H]2O[C@](C)(CC[C@H]2C(C)C)[C@@H](O)CC/C(C)=C/CC1`, the NO production (% of LPS) at 10 µM with BV-2 [1] amounted to 87.2%. The viability at 24 h, 10 µM in data set [2] was 99.9%.
